Bioassay records deposited in PubChem by The Scripps Research Institute Molecular Screening Center.
In the library only some 4.6% were active in any assay of this set; here they are far more common.
GPR7 antagonist = human neuropeptides B/W receptor 1 antagonism; P48145; inhibition, % at 4.4 µM; 290,000 tested, 1.1% active; GPR7-expressing cells, fluorescence antagonist assay; AID 1861; in the data active = inhibition above about 16%, passing the limit was not always enough;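 also: cells stimulated with the agonist NPW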
TAAR1 agonist = agonists of human TAAR1 | Q96RJ0 | CHO RD-HGA16 TAAR1, Fluo-8 calcium fluorescence; vehicle wells 0%, saturating PEA agonist 100% | activation, % at 3 µM | 360,000 tested, 0.99% active | AID 624467;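 active = activation above the mean activation of all test compounds in the run plus 3 SD, cut at about 38% in these data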
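Repeats: no replicates (n 1) | Material: CHO-derived RD-HGA16 cells with stable Gα16 and human TAAR1 | Technique: Kinetic Fluo-8 calcium fluorescence | Schedule: 17-24 h seeding, 75 min 37 °C dye, 30 min RT | Evaluation: % activation from peak over basal fluorescence ratio, DMSO-to-PEA scaled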
CHO parental Ca = signal in parental CHO cells, OX1R antagonist counter-screen | parental CHO-K1, ATP-induced calcium, Fluo-8 fluorescence | inhibition, % at 5.6 µM | 330,000 tested, 0.63% active;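 active = inhibition above that plate's mean sample inhibition plus 3 SD, cut at about 26% in these data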
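test system = CHO parental line | reagent = ATP stimulus | measured by = intracellular calcium via Fluo-8 no-wash fluorescent dye | control set = ATP and no-ATP DMSO wells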
OX1R antag-1 = antagonists of human orexin 1 receptor (OX1R); 330,000 tested, 1.8% active; OX1R-expressing cells, FRET antagonist read-out; inhibition, % at 6.6 µM; O43613; in the data active = inhibition mostly above about 38%, no sharp cut-off; inactive = mostly below about 40%
Target sequence (O43613 whole entry, looked up): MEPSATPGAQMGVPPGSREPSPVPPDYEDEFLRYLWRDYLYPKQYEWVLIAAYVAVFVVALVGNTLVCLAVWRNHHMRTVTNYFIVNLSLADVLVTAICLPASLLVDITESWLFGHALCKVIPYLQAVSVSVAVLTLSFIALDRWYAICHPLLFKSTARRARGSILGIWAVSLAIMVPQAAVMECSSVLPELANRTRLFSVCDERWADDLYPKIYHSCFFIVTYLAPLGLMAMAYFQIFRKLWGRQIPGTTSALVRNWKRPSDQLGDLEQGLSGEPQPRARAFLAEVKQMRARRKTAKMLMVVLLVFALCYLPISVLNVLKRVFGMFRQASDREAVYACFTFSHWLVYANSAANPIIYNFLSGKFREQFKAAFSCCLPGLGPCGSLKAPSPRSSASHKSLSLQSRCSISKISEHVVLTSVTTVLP
TAAR1 antag = human TAAR1 antagonism; inhibition, % at 3 µM; Q96RJ0; 360,000 tested, 1.5% active; CHO RD-HGA16 TAAR1, Fluo-8 calcium fluorescence, antagonist;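 active = inhibition above a per-plate cutoff, the mean inhibition of test compounds on that plate plus 3 SD, cut at about 49% in these data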
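Assay system: RD-HGA16 CHO cells with stable hTAAR1 and Gα16 / Reagent: EC80 β-phenethylamine stimulus / Doses: 3 µM, single point / Timing: dye loading 75 min at 37 °C, then 30 min room temperature / Measured by: Fluo-8 intracellular calcium dye fluorescence, real-time kinetic reads / Controls: vehicle wells and EC80 agonist wells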
OX1R antag-2 = antagonists of human orexin 1 receptor; 330,000 tested, 0.43% active; CHO/OX1R cells, Fluo-8 calcium fluorescence, orexin A; O43613; AID 434989; inhibition, % at 5 µM;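 active = inhibition above its plate's threshold, mean inhibition of all tested compounds on the plate plus 3 SD, cut at about 37% in these data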
TAAR1 nonsel count = nonselective antagonism, TAAR1 counter-screen | shares compounds with TAAR1 antag | counterscreen cell line, calcium fluorescence, antagonist mode | inhibition, % at 3 µM | 2,400 tested, 77% active | AID 651780; in the data active = inhibition above about 22%;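 also: CHO-Ga16 host cells stimulated with ATP at an EC80 level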
TAAR1 ant conf = confirmation of human TAAR1 antagonists; shares compounds with TAAR1 antag; TAAR1-expressing cells, fluorescence antagonist read-out; inhibition, % at 3 µM; 2,400 tested, 40% active; AID 651785; in the data active = inhibition above about 49%;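 also: CHO-Ga16 host cells challenged with agonist PEA near its EC80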
Ga16 nonsel ag = nonselective Ga16 agonism, counter-screen; activation, % at 3 µM; Ga16-expressing cells, calcium fluorescence, agonist counterscreen; 2,400 tested, 18% active; shares compounds with TAAR1 antag; in the data active = activation above about 12%
TAAR1 ag count = TAAR1 agonism, antagonist counter-screen; shares compounds with TAAR1 antag; hTAAR1 cell line, fluorescence activation, agonist mode; activation, % at 3 µM; 2,400 tested, 2% active; in the data active = activation above about 37%;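 also: CHO cells stably expressing TAAR1 with calcium dye readout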
Numbers stand for hits; n = inactive; x = no result given.

SMILES | GPR7 antagonist | TAAR1 agonist | CHO parental Ca | OX1R antag-1 | TAAR1 antag | OX1R antag-2 | TAAR1 nonsel count | TAAR1 ant conf | Ga16 nonsel ag | TAAR1 ag count
COc1ccc(-c2csc(NC(=S)NC(=O)c3ccco3)n2)cc1 | n | n | n | n | n | n | x | x | x | x
CCOC1=C2[C@@H](CN(S(=O)(=O)c3ccc(C)cc3)[C@H]2c2ccccc2F)[C@H]2C(=O)N(C3CCCCC3)C(=O)[C@H]2C1 | x | n | x | x | n | x | x | x | x | x
COc1ccc(OC)c(NC(=O)C2(C)CCN2C(=O)Cc2ccc(Cl)cc2Cl)c1 (configuration not stated) | x | n | x | x | n | x | x | x | x | x
N/C(=N\c1nc2ccccc2o1)NC(=O)c1ccccc1 | n | n | n | n | n | n | x | x | x | x
Oc1ccccc1OCC(O)c1ccccc1 (configuration not stated) | n | n | n | n | n | n | x | x | x | x
O=C(NCCc1ccc2c(c1)OCO2)C1CCN(S(=O)(=O)c2ccc(Cl)cc2)CC1 | n | n | n | n | n | n | x | x | x | x
O=C(COc1ccccc1)NNC(=O)COc1ccc([N+](=O)[O-])cc1 | n | n | n | n | n | n | x | x | x | x
Cc1ccccc1-c1cc(C(=O)N/N=C/c2cccnc2)c2ccccc2n1 | n | n | x | x | n | x | x | x | x | x
O=C(CCCN1C(=O)/C(=C\c2cccs2)SC1=S)Nc1ccccc1O | x | n | x | x | n | x | x | x | x | x
O=C(Cc1ccc(Br)cc1)Nc1ccccc1Sc1ccccc1 | n | n | n | n | 58 | n | n | n | n | n
c1ccc(Oc2ccc(-n3cnnn3)cc2)cc1 | n | n | n | n | 105.4 | n | n | n | n | n
COCCCNC(=O)/C(C#N)=C/c1c(N2CCN(c3ccccc3)CC2)nc2c(C)cccn2c1=O | n | n | n | n | 50 | n | n | n | n | n
COc1ccc(N2CCN(c3nc(Cl)nc(Nc4ccc(F)cc4)n3)CC2)cc1 | n | n | n | n | 78.4 | n | 27.0 | 50.9 | n | n
CC(O)(c1ccncc1)c1nc(-c2cccc(C(F)(F)F)c2)cs1 (configuration not stated) | x | n | x | x | n | x | x | x | x | x
COc1cc(-c2cc(C(=O)Nc3nc4ccccc4s3)c3ccccc3n2)cc(OC)c1OC | n | n | n | n | 58 | n | 37 | n | n | n
Nc1c(S(=O)(=O)c2cccs2)c2nc3ccccc3nc2n1/N=C/c1cccc(O)c1 | n | n | n | n | 52 | n | 33 | 52 | n | n
O=C(Nc1nc(-c2ccc(F)c(F)c2)cs1)c1ccc(OCC2CCCO2)cc1 (configuration not stated) | n | n | n | n | 54 | n | 33 | n | n | n
Cc1ccccc1-c1cc(C(=O)NCc2ccc(OC(F)(F)F)cc2)n(CC2CC(c3cccnc3)=NO2)n1 (configuration not stated) | x | n | n | n | 70 | n | 36 | 53 | n | n
CC(C)Oc1ccccc1-c1cc(C(=O)N/N=C/c2cccnc2)c2ccccc2n1 | n | n | n | n | 50 | n | n | n | n | n
CC(=O)C1=C(C)N(Cc2ccc(F)cc2)C(=S)NC1c1cccc(F)c1 (configuration not stated) | x | n | x | x | n | x | x | x | x | x
CCOC(=O)N/N=C/c1c(C)c(C(=O)c2ccc(F)cc2)n2ccccc12 | n | n | n | n | 68 | n | 22 | n | n | n
CCOc1cc(/C=N/NC(N)=O)cc(Br)c1OCC(=O)Nc1cccc2ccccc12 | n | n | n | n | 66 | n | 31 | 55 | 14 | n
COC(=O)Cc1nnn2c1[C@H](C)[C@@H](OC)c1ccccc1-2 | x | n | x | x | n | x | x | x | x | x
Fc1ccc(-c2ccc3c(n2)CCCN3Cc2ccccc2C(F)(F)F)cc1 | x | n | x | x | n | x | x | x | x | x
COc1ccc(N2CCN(C(=O)COC(=O)c3oc4ccc(OC)cc4c3C)CC2)cc1 | x | n | n | n | 69 | n | 42 | 57 | n | n
SMILES | GPR7 antagonist | TAAR1 agonist | CHO parental Ca | OX1R antag-1 | TAAR1 antag | OX1R antag-2 | TAAR1 nonsel count | TAAR1 ant conf | Ga16 nonsel ag | TAAR1 ag count
Cc1cc(Oc2cccc3c2S(=O)(=O)N([C@H](C)c2ccccc2)C[C@@H](COCc2ccccc2)O3)cc(C)c1C | x | n | x | x | n | x | x | x | x | x
C=CC[C@H](CC(=O)N(CCO)Cc1ccccc1)C(=O)N[C@@H](COC(=O)[C@@H](CC=C)CC(=O)OC(C)(C)C)Cc1c[nH]c2ccccc12 | x | n | n | n | 68 | n | 32 | n | n | n
N#Cc1cccc(NC(=O)c2cc(C3CCCCN3C(=O)CCCc3ccccc3)on2)c1 (configuration not stated) | x | n | x | x | 61 | x | 34 | 54 | n | n
COc1ccc(NC(=O)c2cc(C3CCCCN3C(=O)OCc3ccccc3)on2)c(C)c1 (configuration not stated) | x | n | x | x | n | x | x | x | x | x
CC(=O)N1N=C(c2cccc(O)c2)CC1c1cccs1 (configuration not stated) | n | n | x | x | 71 | x | n | n | n | n
COc1cc(C(=O)N/N=C/c2ccc(OC(=O)c3cccc(C)c3)cc2)ccc1O | n | n | x | x | 80 | x | 39 | 62 | 13 | n
CN(CC(=O)Nc1ccc(F)c(Cl)c1)S(=O)(=O)c1cccc2nsnc12 | n | n | n | n | n | n | x | x | x | x
CCN(CC)CCNC(=O)c1ccc(NC(=O)c2ccc(S(=O)(=O)N(C)c3ccccc3OC)cc2)cc1 | x | n | x | x | n | x | x | x | x | x
CCC(=O)N1CCN(c2ccccc2NC(=O)c2ccc(-c3cccc([N+](=O)[O-])c3)o2)CC1 | n | n | n | n | 55 | n | 26 | 50 | n | n
O=C(Nc1ccccc1)Nc1ccccc1Br | n | n | n | n | n | n | x | x | x | x
CNC(=O)c1ccsc1NC(=O)C1CCN(S(=O)(=O)c2ccc(Cl)s2)CC1 | x | n | n | n | 58 | n | 29 | n | 15 | n
CCn1c2ccccc2c2cc(NC(=O)c3coc(=O)c(Br)c3)ccc21 | n | n | n | n | 105 | n | n | n | n | n
O=C(Nc1ccc(CN2CCOCC2)cc1)c1cccc(-c2cc3ccccc3oc2=O)c1 | n | n | n | n | 64 | n | 27 | n | n | n
COc1cc(-c2cc(C(=O)Nc3ccc(C)c(S(=O)(=O)N4CCOCC4)c3)c3ccccc3n2)cc(OC)c1OC | x | n | n | n | 74 | n | 40 | 55 | n | n
COc1ccc(-c2nc(NC(=O)c3ccc(OCC(=O)Nc4ccc(F)cc4)c(OC)c3)sc2C)cc1 | n | n | n | n | 65 | n | 30 | n | n | n
